Test results reported in ChEMBL document CHEMBL1138520, “Molecular and conformational determinants of pituitary adenylate cyclase-activating polypeptide (PACAP) for activation of the PAC1 receptor” (J Med Chem, 2009).
Where a SMILES comes first, the peptide text is derived from it. [ ]: non-standard residue; d: D form. 1Nal = N[C@@H](Cc1cccc2ccccc12)C(=O)O; Aib = CC(C)(N)C(=O)O

Columns and labels:
[1] = target: T1, Pituitary adenylate cyclase-activating polypeptide type I receptor (Homo sapiens, UniProt P41586); assay: Displacement of [125I]Ac-PACAP27 from human recombinant PAC1 receptor expressed in CHO cells by gamma- counter; format: cell-based
Target sequence in this assay (P41586 whole entry): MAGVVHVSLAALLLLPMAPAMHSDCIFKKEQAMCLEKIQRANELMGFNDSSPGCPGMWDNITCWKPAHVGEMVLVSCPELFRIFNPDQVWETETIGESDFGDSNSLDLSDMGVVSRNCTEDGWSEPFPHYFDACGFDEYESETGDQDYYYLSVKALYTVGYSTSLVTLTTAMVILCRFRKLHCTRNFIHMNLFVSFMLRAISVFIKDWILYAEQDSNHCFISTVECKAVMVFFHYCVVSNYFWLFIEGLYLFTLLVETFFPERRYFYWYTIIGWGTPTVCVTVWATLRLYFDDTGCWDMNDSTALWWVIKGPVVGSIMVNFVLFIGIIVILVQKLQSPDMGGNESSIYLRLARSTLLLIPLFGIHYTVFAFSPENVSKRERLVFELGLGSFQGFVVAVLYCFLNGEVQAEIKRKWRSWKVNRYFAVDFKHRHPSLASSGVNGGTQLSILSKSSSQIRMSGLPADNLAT

[2] = target: T1, Pituitary adenylate cyclase-activating polypeptide type I receptor; assay: Agonist activity at human recombinant PAC1 receptor expressed in CHO cells assessed as PACAP38-induced calcium mobilization by FLIPR assay; format: functional, cell-based
Outline: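 CHO cells stably expressing recombinant human PAC1, plated 24 h before assay, loaded with fluo-4 AM for 60 min at 37 °C in the dark, then rinsed into HBSS for 15 min at 37 °C. EC50 and efficacy came from nonlinear regression; 4-10 independent assays in duplicate.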
Target sequence in this assay (P41586 whole entry): as above

[3] = target: T1, Pituitary adenylate cyclase-activating polypeptide type I receptor; assay: Agonist activity at human recombinant PAC1 receptor expressed in CHO cells assessed as PACAP38-induced calcium mobilization by FLIPR assay relative to PACAP38; format: functional, cell-based
Outline: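 CHO cells stably expressing recombinant human PAC1, plated 24 h before assay, loaded with fluo-4 AM for 60 min at 37 °C in the dark, then rinsed into HBSS for 15 min at 37 °C. Peptide was added 18 s into a 150 s read (ex 480/em 525 nm), at final concentrations of 1 × 10-12 to 1 × 10^-5 M. Response was normalised to 1 × 10^-5 M PACAP38 on each plate. EC50 and efficacy came from nonlinear regression; 4-10 independent assays in duplicate.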
Target sequence in this assay (P41586 21-468 limits assumed): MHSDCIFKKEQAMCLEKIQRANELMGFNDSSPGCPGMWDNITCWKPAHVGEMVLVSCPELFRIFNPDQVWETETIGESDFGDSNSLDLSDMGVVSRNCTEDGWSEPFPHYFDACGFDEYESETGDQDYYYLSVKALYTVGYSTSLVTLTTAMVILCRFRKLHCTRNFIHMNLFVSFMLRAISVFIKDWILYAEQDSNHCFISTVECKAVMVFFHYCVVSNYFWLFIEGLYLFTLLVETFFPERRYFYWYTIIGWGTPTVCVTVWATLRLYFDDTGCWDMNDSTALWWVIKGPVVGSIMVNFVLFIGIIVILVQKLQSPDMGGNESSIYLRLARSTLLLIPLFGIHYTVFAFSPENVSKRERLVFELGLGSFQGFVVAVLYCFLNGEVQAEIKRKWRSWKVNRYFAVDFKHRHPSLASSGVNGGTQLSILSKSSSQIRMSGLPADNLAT

| Compound | IC50 [1] | EC50 [2] | Emax [3] |
| --- | --- | --- | --- |
| CC[C@H](C)[C@H](NC(=O)C(C)(C)NC(=O)[C@H](CC(=O)O)NC(=O)[C@H](CO)NC(=O)[C@@H](N)Cc1cnc[nH]1)C(=O)N[C@@H](Cc1ccccc1)C(=O)N[C@H](C(=O)N[C@@H](CC(=O)O)C(=O)N[C@@H](CO)C(=O)N[C@@H](Cc1ccc(O)cc1)C(=O)N[C@@H](CO)C(=O)N[C@@H](CCCNC(=N)N)C(=O)N[C@@H](Cc1ccc(O)cc1)C(=O)N[C@@H](CCCNC(=N)N)C(=O)N[C@@H](CCCCN)C(=O)N[C@@H](CCC(N)=O)C(=O)N[C@@H](CCSC)C(=O)N[C@@H](C)C(=O)N[C@H](C(=O)N[C@@H](CCCCN)C(=O)N[C@@H](CCCCN)C(=O)N[C@@H](Cc1ccc(O)cc1)C(=O)N[C@@H](CC(C)C)C(=O)N[C@@H](C)C(=O)N[C@@H](C)C(=O)N[C@H](C(=O)N[C@@H](CC(C)C)C(=O)NCC(=O)N[C@@H](CCCCN)C(=O)N[C@@H](CCCNC(=N)N)C(=O)N[C@@H](Cc1ccc(O)cc1)C(=O)N[C@@H](CCCCN)C(=O)N[C@@H](CCC(N)=O)C(=O)N[C@@H](CCCNC(=N)N)C(=O)N[C@H](C(=O)N[C@@H](CCCCN)C(=O)N[C@@H](CC(N)=O)C(=O)N[C@@H](CCCCN)C(N)=O)C(C)C)C(C)C)C(C)C)[C@@H](C)O (H-HSD[Aib]IFTDSYSRYRKQMAVKKYLAAVLGKRYKQRVKNK-NH2) | 9.2 nM | 3.3 nM | 84% |
| CC[C@H](C)[C@H](NC(=O)CNC(=O)[C@H](CC(=O)O)NC(=O)C(C)(C)NC(=O)[C@@H](N)Cc1cnc[nH]1)C(=O)N[C@@H](Cc1ccccc1)C(=O)N[C@H](C(=O)N[C@@H](CC(=O)O)C(=O)N[C@@H](CO)C(=O)N[C@@H](Cc1ccc(O)cc1)C(=O)N[C@@H](CO)C(=O)N[C@@H](CCCNC(=N)N)C(=O)N[C@@H](Cc1ccc(O)cc1)C(=O)N[C@@H](CCCNC(=N)N)C(=O)N[C@@H](CCCCN)C(=O)N[C@@H](CCC(N)=O)C(=O)N[C@@H](CCSC)C(=O)N[C@@H](C)C(=O)N[C@H](C(=O)N[C@@H](CCCCN)C(=O)N[C@@H](CCCCN)C(=O)N[C@@H](Cc1ccc(O)cc1)C(=O)N[C@@H](CC(C)C)C(=O)N[C@@H](C)C(=O)N[C@@H](C)C(=O)N[C@H](C(=O)N[C@@H](CC(C)C)C(=O)NCC(=O)N[C@@H](CCCCN)C(=O)N[C@@H](CCCNC(=N)N)C(=O)N[C@@H](Cc1ccc(O)cc1)C(=O)N[C@@H](CCCCN)C(=O)N[C@@H](CCC(N)=O)C(=O)N[C@@H](CCCNC(=N)N)C(=O)N[C@H](C(=O)N[C@@H](CCCCN)C(=O)N[C@@H](CC(N)=O)C(=O)N[C@@H](CCCCN)C(N)=O)C(C)C)C(C)C)C(C)C)[C@@H](C)O (H-H[Aib]DGIFTDSYSRYRKQMAVKKYLAAVLGKRYKQRVKNK-NH2) | 7.2 nM | 4.3 nM | 94.8% |
| CC[C@H](C)[C@H](NC(=O)CNC(=O)[C@H](CC(=O)O)NC(=O)[C@H](CO)NC(=O)[C@@H](N)Cc1cnc[nH]1)C(=O)N[C@@H](Cc1ccc(O)cc1)C(=O)N[C@H](C(=O)N[C@@H](CC(=O)O)C(=O)N[C@@H](CO)C(=O)N[C@@H](Cc1ccc(O)cc1)C(=O)N[C@@H](CO)C(=O)N[C@@H](CCCNC(=N)N)C(=O)N[C@@H](Cc1ccc(O)cc1)C(=O)N[C@@H](CCCNC(=N)N)C(=O)N[C@@H](CCCCN)C(=O)N[C@@H](CCC(N)=O)C(=O)N[C@@H](CCSC)C(=O)N[C@@H](C)C(=O)N[C@H](C(=O)N[C@@H](CCCCN)C(=O)N[C@@H](CCCCN)C(=O)N[C@@H](Cc1ccc(O)cc1)C(=O)N[C@@H](CC(C)C)C(=O)N[C@@H](C)C(=O)N[C@@H](C)C(=O)N[C@H](C(=O)N[C@@H](CC(C)C)C(N)=O)C(C)C)C(C)C)[C@@H](C)O | 7.9 nM | 7.7 nM | 108% |
| CC[C@H](C)[C@H](NC(=O)CNC(=O)[C@H](CC(=O)O)NC(=O)[C@H](CO)NC(=O)[C@@H](N)Cc1cnc[nH]1)C(=O)N[C@@H](C)C(=O)N[C@H](C(=O)N[C@@H](CC(=O)O)C(=O)N[C@@H](CO)C(=O)N[C@@H](Cc1ccc(O)cc1)C(=O)N[C@@H](CO)C(=O)N[C@@H](CCCNC(=N)N)C(=O)N[C@@H](Cc1ccc(O)cc1)C(=O)N[C@@H](CCCNC(=N)N)C(=O)N[C@@H](CCCCN)C(=O)N[C@@H](CCC(N)=O)C(=O)N[C@@H](CCSC)C(=O)N[C@@H](C)C(=O)N[C@H](C(=O)N[C@@H](CCCCN)C(=O)N[C@@H](CCCCN)C(=O)N[C@@H](Cc1ccc(O)cc1)C(=O)N[C@@H](CC(C)C)C(=O)N[C@@H](C)C(=O)N[C@@H](C)C(=O)N[C@H](C(=O)N[C@@H](CC(C)C)C(=O)NCC(=O)N[C@@H](CCCCN)C(=O)N[C@@H](CCCNC(=N)N)C(=O)N[C@@H](Cc1ccc(O)cc1)C(=O)N[C@@H](CCCCN)C(=O)N[C@@H](CCC(N)=O)C(=O)N[C@@H](CCCNC(=N)N)C(=O)N[C@H](C(=O)N[C@@H](CCCCN)C(=O)N[C@@H](CC(N)=O)C(=O)N[C@@H](CCCCN)C(N)=O)C(C)C)C(C)C)C(C)C)[C@@H](C)O (H-HSDGIATDSYSRYRKQMAVKKYLAAVLGKRYKQRVKNK-NH2) | 208 nM | 17.3 nM | 50.4% |
| CSCC[C@H](NC(=O)[C@H](CCC(N)=O)NC(=O)[C@H](CCCCN)NC(=O)[C@H](CCCNC(=N)N)NC(=O)[C@H](Cc1ccc(O)cc1)NC(=O)[C@H](CCCNC(=N)N)NC(=O)[C@H](CO)NC(=O)[C@H](Cc1ccc(O)cc1)NC(=O)[C@H](CO)NC(=O)[C@H](CC(=O)O)NC(=O)[C@@H](NC(=O)[C@H](Cc1ccccc1)NC(=O)[C@H](CC(C)C)N1CC[C@H](NC(=O)[C@H](CC(=O)O)NC(=O)[C@H](CO)NC(=O)[C@@H](N)Cc2cnc[nH]2)C1=O)[C@@H](C)O)C(=O)N[C@@H](C)C(=O)N[C@H](C(=O)N[C@@H](CCCCN)C(=O)N[C@@H](CCCCN)C(=O)N[C@@H](Cc1ccc(O)cc1)C(=O)N[C@@H](CC(C)C)C(=O)N[C@@H](C)C(=O)N[C@@H](C)C(=O)N[C@H](C(=O)N[C@@H](CC(C)C)C(=O)NCC(=O)N[C@@H](CCCCN)C(=O)N[C@@H](CCCNC(=N)N)C(=O)N[C@@H](Cc1ccc(O)cc1)C(=O)N[C@@H](CCCCN)C(=O)N[C@@H](CCC(N)=O)C(=O)N[C@@H](CCCNC(=N)N)C(=O)N[C@H](C(=O)N[C@@H](CCCCN)C(=O)N[C@@H](CC(N)=O)C(=O)N[C@@H](CCCCN)C(N)=O)C(C)C)C(C)C)C(C)C | 775 nM | 2480 nM | 38.2% |
| CC[C@H](C)[C@H](NC(=O)CNC(=O)[C@H](CC(=O)O)N(C)C(=O)[C@H](CO)NC(=O)[C@@H](N)Cc1cnc[nH]1)C(=O)N[C@@H](Cc1ccccc1)C(=O)N[C@H](C(=O)N[C@@H](CC(=O)O)C(=O)N[C@@H](CO)C(=O)N[C@@H](Cc1ccc(O)cc1)C(=O)N[C@@H](CO)C(=O)N[C@@H](CCCNC(=N)N)C(=O)N[C@@H](Cc1ccc(O)cc1)C(=O)N[C@@H](CCCNC(=N)N)C(=O)N[C@@H](CCCCN)C(=O)N[C@@H](CCC(N)=O)C(=O)N[C@@H](CCSC)C(=O)N[C@@H](C)C(=O)N[C@H](C(=O)N[C@@H](CCCCN)C(=O)N[C@@H](CCCCN)C(=O)N[C@@H](Cc1ccc(O)cc1)C(=O)N[C@@H](CC(C)C)C(=O)N[C@@H](C)C(=O)N[C@@H](C)C(=O)N[C@H](C(=O)N[C@@H](CC(C)C)C(=O)NCC(=O)N[C@@H](CCCCN)C(=O)N[C@@H](CCCNC(=N)N)C(=O)N[C@@H](Cc1ccc(O)cc1)C(=O)N[C@@H](CCCCN)C(=O)N[C@@H](CCC(N)=O)C(=O)N[C@@H](CCCNC(=N)N)C(=O)N[C@H](C(=O)N[C@@H](CCCCN)C(=O)N[C@@H](CC(N)=O)C(=O)N[C@@H](CCCCN)C(N)=O)C(C)C)C(C)C)C(C)C)[C@@H](C)O | 10.4 nM | 219 nM | 92.5% |
| CC[C@H](C)[C@H](NC(=O)CNC(=O)[C@H](CC(=O)O)NC(=O)[C@H](CO)NC(=O)[C@@H](N)Cc1cnc[nH]1)C(=O)N[C@@H](Cc1cccc2ccccc12)C(=O)N[C@H](C(=O)N[C@@H](CC(=O)O)C(=O)N[C@@H](CO)C(=O)N[C@@H](Cc1ccc(O)cc1)C(=O)N[C@@H](CO)C(=O)N[C@@H](CCCNC(=N)N)C(=O)N[C@@H](Cc1ccc(O)cc1)C(=O)N[C@@H](CCCNC(=N)N)C(=O)N[C@@H](CCCCN)C(=O)N[C@@H](CCC(N)=O)C(=O)N[C@@H](CCSC)C(=O)N[C@@H](C)C(=O)N[C@H](C(=O)N[C@@H](CCCCN)C(=O)N[C@@H](CCCCN)C(=O)N[C@@H](Cc1ccc(O)cc1)C(=O)N[C@@H](CC(C)C)C(=O)N[C@@H](C)C(=O)N[C@@H](C)C(=O)N[C@H](C(=O)N[C@@H](CC(C)C)C(=O)NCC(=O)N[C@@H](CCCCN)C(=O)N[C@@H](CCCNC(=N)N)C(=O)N[C@@H](Cc1ccc(O)cc1)C(=O)N[C@@H](CCCCN)C(=O)N[C@@H](CCC(N)=O)C(=O)N[C@@H](CCCNC(=N)N)C(=O)N[C@H](C(=O)N[C@@H](CCCCN)C(=O)N[C@@H](CC(N)=O)C(=O)N[C@@H](CCCCN)C(N)=O)C(C)C)C(C)C)C(C)C)[C@@H](C)O (H-HSDGI[1Nal]TDSYSRYRKQMAVKKYLAAVLGKRYKQRVKNK-NH2) | 5 nM | 1.4 nM | 106% |
| CC[C@H](C)[C@H](NC(=O)CNC(=O)[C@H](CC(=O)O)NC(=O)[C@H](CO)NC(=O)[C@@H](N)Cc1cnc[nH]1)C(=O)N[C@@H](Cc1ccccc1)C(=O)N[C@@H](C)C(=O)N[C@@H](CC(=O)O)C(=O)N[C@@H](CO)C(=O)N[C@@H](Cc1ccc(O)cc1)C(=O)N[C@@H](CO)C(=O)N[C@@H](CCCNC(=N)N)C(=O)N[C@@H](Cc1ccc(O)cc1)C(=O)N[C@@H](CCCNC(=N)N)C(=O)N[C@@H](CCCCN)C(=O)N[C@@H](CCC(N)=O)C(=O)N[C@@H](CCSC)C(=O)N[C@@H](C)C(=O)N[C@H](C(=O)N[C@@H](CCCCN)C(=O)N[C@@H](CCCCN)C(=O)N[C@@H](Cc1ccc(O)cc1)C(=O)N[C@@H](CC(C)C)C(=O)N[C@@H](C)C(=O)N[C@@H](C)C(=O)N[C@H](C(=O)N[C@@H](CC(C)C)C(N)=O)C(C)C)C(C)C | 10.8 nM | 8.75 nM | 112% |
